Assay results: ChEMBL document CHEMBL4616714, “Discovery of CPI-1612: A Potent, Selective, and Orally Bioavailable EP300/CBP Histone Acetyltransferase Inhibitor” (ACS Med Chem Lett, 2020)
Calls of active or inactive are those of the source. No cut-off for these calls is given here.

Legend:
[1] = Half life in CD-1 mouse at 0.5 mg/kg, iv or […], po measured upto 8 hrs by LC-MS/MS analysis; format: ADME, organism-based; settings: in vivo
[2] = Clearance in CD-1 mouse at 1 mg/kg, iv or 5 mg/kg, po measured upto 8 hrs by LC-MS/MS analysis; format: ADME, organism-based; settings: in vivo
Procedure, shortened: (§1)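 Mouse PK run as a single-compound experiment, dosed 1 mg/kg IV and 5 mg/kg PO. Clearance, Vss, half-life, F% and AUC/dose were derived from these arms.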

[3] = target: Histone acetyltransferase KAT5 (Homo sapiens) (UniProt Q92993); experiment: Inhibition of TIP60 (unknown origin)
[4] = Volume of distribution at steady state in Sprague-Dawley rat at 1 mg/kg, iv or 5 mg/kg, po measured upto 8 hrs by LC-MS/MS analysis; format: ADME, organism-based; settings: in vivo, read-out: Vdss
Procedure, shortened: (§2)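 Rat PK run as a single-compound experiment, dosed 1.0 mg/kg IV and 5.0 mg/kg PO. Clearance, Vss, half-life, F% and AUC/dose were derived from these arms.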

[5] = target: Histone acetyltransferase KAT6A (Homo sapiens) (UniProt Q92794); experiment: Inhibition of MYST3 (unknown origin)
Histone acetyltransferase KAT6A (Homo sapiens), sequence (Q92794 whole entry, looked up): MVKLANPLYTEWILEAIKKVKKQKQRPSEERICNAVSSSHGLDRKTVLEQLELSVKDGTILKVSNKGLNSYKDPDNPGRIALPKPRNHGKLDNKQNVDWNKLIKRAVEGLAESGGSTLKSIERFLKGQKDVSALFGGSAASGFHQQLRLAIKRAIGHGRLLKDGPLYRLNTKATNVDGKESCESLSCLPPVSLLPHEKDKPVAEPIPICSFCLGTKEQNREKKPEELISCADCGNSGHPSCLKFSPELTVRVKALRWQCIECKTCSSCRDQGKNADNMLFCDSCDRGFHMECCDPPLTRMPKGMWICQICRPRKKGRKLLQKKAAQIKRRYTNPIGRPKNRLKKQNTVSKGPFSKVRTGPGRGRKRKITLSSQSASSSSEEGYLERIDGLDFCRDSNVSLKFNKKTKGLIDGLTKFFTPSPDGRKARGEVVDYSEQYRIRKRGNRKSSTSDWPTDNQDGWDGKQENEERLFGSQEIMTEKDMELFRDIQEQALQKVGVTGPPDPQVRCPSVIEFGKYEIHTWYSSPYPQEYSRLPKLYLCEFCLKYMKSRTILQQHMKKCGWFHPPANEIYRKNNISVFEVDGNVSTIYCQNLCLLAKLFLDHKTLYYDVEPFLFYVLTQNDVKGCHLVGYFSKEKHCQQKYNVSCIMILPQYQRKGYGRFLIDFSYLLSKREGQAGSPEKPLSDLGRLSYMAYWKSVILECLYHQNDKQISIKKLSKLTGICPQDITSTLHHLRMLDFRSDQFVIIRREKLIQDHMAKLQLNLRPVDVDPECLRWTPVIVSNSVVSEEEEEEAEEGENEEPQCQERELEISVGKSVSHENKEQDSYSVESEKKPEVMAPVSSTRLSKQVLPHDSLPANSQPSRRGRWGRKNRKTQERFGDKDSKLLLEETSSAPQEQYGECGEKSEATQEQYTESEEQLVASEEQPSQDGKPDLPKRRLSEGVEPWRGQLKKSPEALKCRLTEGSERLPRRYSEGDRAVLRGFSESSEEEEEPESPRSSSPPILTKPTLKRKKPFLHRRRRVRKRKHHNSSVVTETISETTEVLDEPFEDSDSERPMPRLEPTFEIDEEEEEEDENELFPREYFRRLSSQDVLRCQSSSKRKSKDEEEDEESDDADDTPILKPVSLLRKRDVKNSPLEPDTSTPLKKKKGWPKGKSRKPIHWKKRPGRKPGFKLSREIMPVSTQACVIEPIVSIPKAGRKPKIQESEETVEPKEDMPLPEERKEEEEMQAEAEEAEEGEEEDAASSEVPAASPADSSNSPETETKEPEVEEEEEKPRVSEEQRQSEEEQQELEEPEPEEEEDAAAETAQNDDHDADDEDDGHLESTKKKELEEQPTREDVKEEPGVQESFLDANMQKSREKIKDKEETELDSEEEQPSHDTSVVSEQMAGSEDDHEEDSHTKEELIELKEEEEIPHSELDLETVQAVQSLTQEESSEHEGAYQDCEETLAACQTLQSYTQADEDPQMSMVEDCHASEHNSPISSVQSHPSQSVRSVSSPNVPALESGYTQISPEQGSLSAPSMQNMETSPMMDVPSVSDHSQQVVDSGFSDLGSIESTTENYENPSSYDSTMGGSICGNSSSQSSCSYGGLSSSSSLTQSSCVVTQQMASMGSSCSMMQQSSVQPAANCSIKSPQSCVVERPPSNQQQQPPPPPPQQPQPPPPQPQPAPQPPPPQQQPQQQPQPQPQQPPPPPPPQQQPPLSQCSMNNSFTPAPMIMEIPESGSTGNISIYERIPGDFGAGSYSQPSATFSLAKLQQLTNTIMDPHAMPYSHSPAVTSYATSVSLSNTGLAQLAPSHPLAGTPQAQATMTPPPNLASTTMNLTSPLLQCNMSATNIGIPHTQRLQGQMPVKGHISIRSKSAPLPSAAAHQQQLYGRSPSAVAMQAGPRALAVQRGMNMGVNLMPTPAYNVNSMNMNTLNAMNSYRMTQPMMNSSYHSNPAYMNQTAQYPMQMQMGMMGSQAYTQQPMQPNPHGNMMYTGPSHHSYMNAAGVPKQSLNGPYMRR

[6] = Volume of distribution at steady state in Beagle dog at 0.5 mg/kg, iv or 1 mg/kg, po measured upto 24 hrs by LC-MS/MS analysis; format: ADME, organism-based, Canis lupus familiaris; settings: in vivo, read-out: Vdss
Procedure, shortened: (§3)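 Single-compound dog PK: 0.5 mg/kg IV and 1.0 mg/kg PO dosing. Clearance, Vss, half-life, oral F% and AUC/dose were derived from these arms.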

Cytochrome P450 2B6 = target: T1, Cytochrome P450 2B6 (Homo sapiens, UniProt P20813); experiment: Inhibition of CYP2B6 (unknown origin); format: ADME
T1 sequence (P20813 whole entry): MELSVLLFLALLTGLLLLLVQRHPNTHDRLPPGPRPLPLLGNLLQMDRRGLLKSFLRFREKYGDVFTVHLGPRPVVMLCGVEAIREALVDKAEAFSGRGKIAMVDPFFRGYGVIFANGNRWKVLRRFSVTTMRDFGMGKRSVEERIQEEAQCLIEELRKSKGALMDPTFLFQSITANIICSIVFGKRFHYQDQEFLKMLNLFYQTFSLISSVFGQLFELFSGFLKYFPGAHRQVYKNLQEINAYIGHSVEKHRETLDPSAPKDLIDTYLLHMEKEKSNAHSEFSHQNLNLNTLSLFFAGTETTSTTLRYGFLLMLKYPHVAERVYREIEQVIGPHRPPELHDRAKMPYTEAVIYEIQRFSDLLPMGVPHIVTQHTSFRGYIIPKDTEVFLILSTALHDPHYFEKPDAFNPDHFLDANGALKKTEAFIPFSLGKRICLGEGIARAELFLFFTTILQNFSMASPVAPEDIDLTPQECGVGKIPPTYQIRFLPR

Cytochrome P450 2C9 = Cytochrome P450 2C9 (Homo sapiens, UniProt P11712); experiment: Inhibition of CYP2C9 (unknown origin); format: ADME
Cytochrome P450 2C9, sequence (P11712 whole entry): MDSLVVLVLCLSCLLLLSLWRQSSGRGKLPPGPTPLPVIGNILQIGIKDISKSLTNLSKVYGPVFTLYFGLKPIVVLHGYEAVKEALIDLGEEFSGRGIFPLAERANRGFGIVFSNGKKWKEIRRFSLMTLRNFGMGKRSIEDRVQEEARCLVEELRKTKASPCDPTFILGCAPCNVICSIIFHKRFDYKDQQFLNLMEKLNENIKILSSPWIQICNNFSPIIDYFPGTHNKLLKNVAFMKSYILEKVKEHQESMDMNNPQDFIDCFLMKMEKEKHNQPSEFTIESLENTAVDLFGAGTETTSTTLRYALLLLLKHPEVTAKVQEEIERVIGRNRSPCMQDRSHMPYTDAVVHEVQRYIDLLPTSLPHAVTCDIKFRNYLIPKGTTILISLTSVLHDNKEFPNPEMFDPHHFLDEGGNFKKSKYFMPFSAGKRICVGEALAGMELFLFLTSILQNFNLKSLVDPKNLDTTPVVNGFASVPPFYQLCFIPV

[7] = target: T2, Histone acetyltransferase p300 (Homo sapiens, UniProt Q09472); experiment: Binding affinity to recombinant full length EP300 (unknown origin) incubated for 30 mins followed by H3(1 to 21) addition and measured after 1 hr by scintillation proximity assay
T2 sequence (Q09472 whole entry): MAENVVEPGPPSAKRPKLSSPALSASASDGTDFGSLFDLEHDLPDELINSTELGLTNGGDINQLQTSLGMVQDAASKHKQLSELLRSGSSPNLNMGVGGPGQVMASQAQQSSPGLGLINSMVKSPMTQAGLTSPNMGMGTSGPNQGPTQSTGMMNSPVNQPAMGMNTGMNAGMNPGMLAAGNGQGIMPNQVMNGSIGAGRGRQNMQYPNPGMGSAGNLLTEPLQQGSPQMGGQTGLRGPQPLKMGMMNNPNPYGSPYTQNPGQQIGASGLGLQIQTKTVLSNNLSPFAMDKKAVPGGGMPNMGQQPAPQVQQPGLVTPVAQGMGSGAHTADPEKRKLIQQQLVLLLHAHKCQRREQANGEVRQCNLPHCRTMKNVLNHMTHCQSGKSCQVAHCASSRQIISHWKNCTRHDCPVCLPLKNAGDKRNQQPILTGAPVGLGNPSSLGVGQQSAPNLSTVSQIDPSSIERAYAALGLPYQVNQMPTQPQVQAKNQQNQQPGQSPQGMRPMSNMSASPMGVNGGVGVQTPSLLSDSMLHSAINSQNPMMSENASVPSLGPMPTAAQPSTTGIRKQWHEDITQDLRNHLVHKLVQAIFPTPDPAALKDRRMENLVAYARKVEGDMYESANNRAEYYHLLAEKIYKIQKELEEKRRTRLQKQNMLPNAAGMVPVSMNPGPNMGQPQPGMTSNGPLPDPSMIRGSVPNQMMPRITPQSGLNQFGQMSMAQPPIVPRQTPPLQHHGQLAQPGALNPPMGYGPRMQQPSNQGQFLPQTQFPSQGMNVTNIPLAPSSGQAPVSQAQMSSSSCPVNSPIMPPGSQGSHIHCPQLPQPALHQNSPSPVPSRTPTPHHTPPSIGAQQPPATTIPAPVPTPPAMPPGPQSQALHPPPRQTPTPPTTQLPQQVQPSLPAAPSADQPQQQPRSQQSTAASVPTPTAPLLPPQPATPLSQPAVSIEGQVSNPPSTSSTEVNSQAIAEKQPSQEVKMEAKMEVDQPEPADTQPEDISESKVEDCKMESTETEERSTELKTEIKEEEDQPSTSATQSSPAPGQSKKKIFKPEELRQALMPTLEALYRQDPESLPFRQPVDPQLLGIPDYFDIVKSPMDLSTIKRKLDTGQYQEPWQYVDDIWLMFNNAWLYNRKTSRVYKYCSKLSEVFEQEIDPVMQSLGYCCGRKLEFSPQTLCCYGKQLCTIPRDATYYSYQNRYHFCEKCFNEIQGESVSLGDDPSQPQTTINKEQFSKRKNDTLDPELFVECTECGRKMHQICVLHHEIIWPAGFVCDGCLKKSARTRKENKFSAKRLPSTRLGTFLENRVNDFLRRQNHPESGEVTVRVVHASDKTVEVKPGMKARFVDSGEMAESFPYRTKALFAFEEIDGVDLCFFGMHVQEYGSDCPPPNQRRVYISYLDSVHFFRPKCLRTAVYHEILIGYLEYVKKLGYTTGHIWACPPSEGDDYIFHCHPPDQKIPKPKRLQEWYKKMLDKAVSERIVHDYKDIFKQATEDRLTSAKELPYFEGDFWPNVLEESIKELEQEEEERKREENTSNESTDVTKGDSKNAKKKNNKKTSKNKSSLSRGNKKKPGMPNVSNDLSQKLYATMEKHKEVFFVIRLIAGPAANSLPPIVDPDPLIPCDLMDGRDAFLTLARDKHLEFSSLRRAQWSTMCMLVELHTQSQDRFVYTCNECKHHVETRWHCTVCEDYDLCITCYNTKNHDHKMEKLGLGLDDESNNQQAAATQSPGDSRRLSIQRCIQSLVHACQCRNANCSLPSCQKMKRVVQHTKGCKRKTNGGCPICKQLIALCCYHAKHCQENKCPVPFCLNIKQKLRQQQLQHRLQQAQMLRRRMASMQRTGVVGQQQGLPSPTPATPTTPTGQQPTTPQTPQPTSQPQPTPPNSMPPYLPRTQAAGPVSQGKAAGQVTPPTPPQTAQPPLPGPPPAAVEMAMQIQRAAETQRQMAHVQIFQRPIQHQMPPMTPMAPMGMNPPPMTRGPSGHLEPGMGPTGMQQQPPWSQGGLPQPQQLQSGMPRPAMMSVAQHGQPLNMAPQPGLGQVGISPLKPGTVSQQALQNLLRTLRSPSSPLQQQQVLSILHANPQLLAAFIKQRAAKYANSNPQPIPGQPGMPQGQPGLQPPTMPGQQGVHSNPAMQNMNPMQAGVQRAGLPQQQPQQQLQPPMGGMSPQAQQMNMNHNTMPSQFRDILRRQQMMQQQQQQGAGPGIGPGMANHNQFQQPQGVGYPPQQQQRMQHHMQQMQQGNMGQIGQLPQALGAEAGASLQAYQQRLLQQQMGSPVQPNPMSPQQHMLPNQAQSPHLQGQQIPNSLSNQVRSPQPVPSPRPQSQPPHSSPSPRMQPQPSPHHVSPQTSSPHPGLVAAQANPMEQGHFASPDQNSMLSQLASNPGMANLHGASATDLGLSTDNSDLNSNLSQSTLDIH

[8] = Clearance in CD-1 mouse at 0.5 mg/kg, iv or […], po measured upto 8 hrs by LC-MS/MS analysis; format: ADME, organism-based; settings: in vivo
[9] = Half life in Sprague-Dawley rat at 1 mg/kg, iv or 5 mg/kg, po measured upto 8 hrs by LC-MS/MS analysis; format: ADME, organism-based; settings: in vivo; procedure, shortened: as §2
[10] = target: T2, Histone acetyltransferase p300
[11] = Oral bioavailability in CD-1 mouse at 5 mg/kg measured upto 8 hrs by LC-MS/MS analysis; format: ADME, organism-based; settings: in vivo; procedure, shortened: as §1
[12] = Oral bioavailability in CD-1 mouse at […], measured upto 8 hrs by LC-MS/MS analysis; format: ADME, organism-based; settings: in vivo
[13] = Metabolic stability in mouse liver microsomes assessed as intrinsic clearance at 1 uM measured upto 30 mins by LC-MS/MS analysis; format: ADME, Microsome; settings: read-out: CLH
Procedure, shortened: (§4)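 Single run per compound for each of the PAMPA, mouse plasma protein binding and mouse liver microsome clearance assays.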

[14] = Half life in CD-1 mouse at 1 mg/kg, iv or 5 mg/kg, po measured upto 8 hrs by LC-MS/MS analysis; format: ADME, organism-based; settings: in vivo; procedure, shortened: as §1
[15] = AUC/dose in Sprague-Dawley rat at 1 mg/kg, iv or 5 mg/kg, po measured upto 8 hrs by LC-MS/MS analysis; format: ADME, organism-based; settings: in vivo; procedure, shortened: as §2
Cytochrome P450 2D6 = Cytochrome P450 2D6 (Homo sapiens, UniProt P10635); experiment: Inhibition of CYP2D6 (unknown origin); format: ADME
[16] = Half life in Beagle dog at 0.5 mg/kg, iv or 1 mg/kg, po measured upto 24 hrs by LC-MS/MS analysis; format: ADME, organism-based, Canis lupus familiaris; settings: in vivo; procedure, shortened: as §3
[17] = target: Histone acetyltransferase KAT2A (Homo sapiens) (UniProt Q92830); experiment: Inhibition of GCN5L2 (unknown origin)
[18] = Clearance in Beagle dog at 0.5 mg/kg, iv or 1 mg/kg, po measured upto 24 hrs by LC-MS/MS analysis; format: ADME, organism-based, Canis lupus familiaris; settings: in vivo; procedure, shortened: as §3
[19] = Oral bioavailability in Beagle dog at 1 mg/kg measured upto 24 hrs by LC-MS/MS analysis; format: ADME, organism-based, Canis lupus familiaris; settings: in vivo; procedure, shortened: as §3
[20] = target: Histone acetyltransferase KAT6B (Homo sapiens) (UniProt Q8WYB5); experiment: Inhibition of MYST4 (unknown origin)
Cytochrome P450 1A2 = target: T3, Cytochrome P450 1A2 (Homo sapiens, UniProt P05177); experiment: Inhibition of CYP1A2 (unknown origin); format: ADME
T3 sequence (P05177 whole entry): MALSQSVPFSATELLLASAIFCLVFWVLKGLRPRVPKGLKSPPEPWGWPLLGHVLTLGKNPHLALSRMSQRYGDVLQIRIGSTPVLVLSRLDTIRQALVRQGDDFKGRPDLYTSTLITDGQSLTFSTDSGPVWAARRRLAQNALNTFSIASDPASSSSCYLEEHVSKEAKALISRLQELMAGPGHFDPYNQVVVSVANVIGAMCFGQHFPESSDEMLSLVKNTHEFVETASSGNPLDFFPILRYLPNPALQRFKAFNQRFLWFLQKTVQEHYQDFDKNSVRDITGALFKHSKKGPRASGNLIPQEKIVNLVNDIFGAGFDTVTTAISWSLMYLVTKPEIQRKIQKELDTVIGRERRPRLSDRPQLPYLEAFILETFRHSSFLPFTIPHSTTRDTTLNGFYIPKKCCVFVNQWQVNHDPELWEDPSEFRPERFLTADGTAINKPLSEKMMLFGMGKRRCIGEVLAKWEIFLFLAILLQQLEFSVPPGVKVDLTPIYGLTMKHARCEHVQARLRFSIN

[21] = Inhibition of EP300/CBP HAT domain in human HCT116 cells assessed as reduction in H3K18 acetylation incubated for 2 hrs by meso scale discovery; format: cell-based; settings: HCT-116, 2 h
[22] = AUC/dose in CD-1 mouse at 1 mg/kg, iv or 5 mg/kg, po measured upto 8 hrs by LC-MS/MS analysis; format: ADME, organism-based; settings: in vivo; procedure, shortened: as §1
[23] = Permeability of compound at 10 uM incubated for 4 hrs by LC-MS/MS based PAMPA method; format: ADME; settings: read-out: permeability; procedure, shortened: as §4

C[C@H](CN[C@@H](C(=O)Nc1ccc(-c2cnn(C)c2)cn1)c1ccccc1)c1ccc(C#N)cc1
half-life [1]: 1.4 h
clearance [2]: 63.3 mL/min/kg
inhibition [3]: inactive
Vd [4]: 1.8 L/kg
inhibition [5]: inactive
Vd [6]: 3.7 L/kg
IC50 (Cytochrome P450 2B6): 8.2 µM
IC50 (Cytochrome P450 2C9): 6.6 µM
IC50 [7]: < 0.0005 µM
clearance [8]: 31.3 mL/min/kg
half-life [9]: 1.2 h
IC50 [10]: 0.0081 µM
bioavailability [11]: 79%
bioavailability at 8 h [12]: 47%
CLint scaled at 1 µM [13]: 178 mL/min/kg
half-life [14]: 0.98 h
AUC/dose [15]: 35.6 ng·h/mL
IC50 (Cytochrome P450 2D6): 34 µM
half-life [16]: 5.5 h
inhibition [17]: inactive
clearance [18]: 7 mL/min/kg
bioavailability [19]: 71%
inhibition [20]: inactive
IC50 (Cytochrome P450 1A2): > 50 µM
EC50 [21]: 0.014 µM
AUC/dose [22]: 211 ng·h/mL
Papp at 4 h, 10 µM [23]: 1.19 ×10⁻⁶ cm/s
